Calb FLC – C. albicans growth modulation with fluconazole; C. albicans CaCi-2 (fluconazole-resistant clinical isolate) + fluconazole, Alamar Blue growth, 48 h; growth inhibition, % (concentration not given with the values); actives 0.57% (n = 300,000); AID 1979;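 active means growth inhibition above about 58% in most replicates, limit read from the data, passing the limit was not always enough; inconclusive means exactly half the replicates above a set limit; inactive means most replicates below a set limit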;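 further: all wells also contain fluconazole at 8 µg/ml as a sub-toxic cotreatment; 0% = median of DMSO wells and 100% = median of geldanamycin control wells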
Mdm2-MdmX inh – inhibitors of human Mdm2/MdmX interaction; O15151+Q00987; SaOS-2 split-luciferase Mdm2/MdmX complementation, luminescence; inhibition, % at 8 µM; actives 3% (n = 330,000); AID 485346;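 active means inhibition of at least 50% at 8 µM in the primary screen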
Target sequence (O15151 whole entry, looked up): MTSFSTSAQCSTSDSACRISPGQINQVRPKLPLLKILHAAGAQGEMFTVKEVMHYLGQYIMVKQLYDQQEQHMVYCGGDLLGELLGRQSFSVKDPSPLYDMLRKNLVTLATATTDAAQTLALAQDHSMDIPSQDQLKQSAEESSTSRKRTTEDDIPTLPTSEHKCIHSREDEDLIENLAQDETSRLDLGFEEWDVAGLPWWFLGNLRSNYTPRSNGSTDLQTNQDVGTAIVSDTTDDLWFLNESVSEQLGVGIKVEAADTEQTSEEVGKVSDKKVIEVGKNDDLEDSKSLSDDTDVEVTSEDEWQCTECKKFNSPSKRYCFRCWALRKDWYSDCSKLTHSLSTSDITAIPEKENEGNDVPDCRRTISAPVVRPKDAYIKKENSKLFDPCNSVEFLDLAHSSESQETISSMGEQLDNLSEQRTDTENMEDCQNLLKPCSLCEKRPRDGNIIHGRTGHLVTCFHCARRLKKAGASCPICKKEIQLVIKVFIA
Target sequence (Q00987 whole entry, looked up): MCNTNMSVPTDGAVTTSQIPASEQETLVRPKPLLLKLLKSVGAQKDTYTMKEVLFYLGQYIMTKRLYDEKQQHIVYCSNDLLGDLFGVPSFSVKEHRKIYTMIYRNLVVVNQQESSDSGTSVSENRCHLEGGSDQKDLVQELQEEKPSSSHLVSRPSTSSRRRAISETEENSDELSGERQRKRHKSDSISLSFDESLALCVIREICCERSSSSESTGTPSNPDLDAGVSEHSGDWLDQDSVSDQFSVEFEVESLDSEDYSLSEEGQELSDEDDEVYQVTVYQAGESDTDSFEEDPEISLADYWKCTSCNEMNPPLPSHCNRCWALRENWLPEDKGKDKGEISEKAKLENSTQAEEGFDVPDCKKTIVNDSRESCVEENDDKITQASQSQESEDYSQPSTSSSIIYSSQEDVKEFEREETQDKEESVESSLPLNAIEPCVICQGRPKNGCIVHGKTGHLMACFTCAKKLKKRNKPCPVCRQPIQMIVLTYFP
SKKanGAS inh – blocks kanamycin growth of S. pyogenes SKKanGAS strain; BacTiter-Glo, 6 h; AID 1662; actives 1.3% (n = 300,000); inhibition, % at 7.5 µM;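 active means mean replicate score, as percent of positive control median, at least 50; inconclusive means mean below 50 but one replicate at or above 50; inactive means mean and every replicate below 50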;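 further: strain carries kanamycin resistance gene driven by streptokinase promoter and grows in 40 µg/ml kanamycin; loss of luminescence reflects streptokinase promoter inhibition or plain growth inhibition; 0% = median of DMSO wells and 100% = positive control at its reference dose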
Beta cell apopt – blocks beta cell apoptosis; INS-1E cytokine-induced death, ATP luminescence, 48 h; percent of positive-control rescue, neutral wells zero; protection from apoptosis, % (concentration not given with the values); actives 0.8% (n = 300,000);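 active means Every replicate reaches about 75%, or at least half do and their mean reaches it too, limit read from the data; inconclusive means At least half of replicates reach the limit but their mean does not; inactive means Under half of replicates reach the limit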;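 further: 0% = cytokine-treated negative control wells and 100% = positive control rescue; higher means more ATP so stronger rescue from cytokine killing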
T cruzi inh – blocks replication of Trypanosoma cruzi; T. cruzi beta-gal in NIH3T3, luminescence, 90 h; inhibition, % (concentration not given with the values); actives 1.4% (n = 300,000); AID 1885;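 active means mean inhibition across valid replicates above about 55%, limit read from the data; inconclusive means mean below that limit but half or more replicates reach it; inactive means mean below it, under half of replicates reach it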;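 further: signal also drops with host cell toxicity which is not excluded here; 0% = plate median of DMSO wells and 100% = zero luminescence signal; higher percent means less beta-gal luminescence so fewer parasites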
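compound dosing = single 50 nL compound addition per well in DMSO | material = NIH/3T3 host cells with β-galactosidase reporter T. cruzi | input = 5,000 host fibroblasts per well | timing = ≥90 h infection period, 3 h prior cell attachment | read-out basis = percent inhibition of parasite-derived β-gal signal | detection = GalScreen β-gal luminescence, detergent lysis, 60 min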
CSC inhib – blocks cancer stem cells | cancer stem cell-like cells viability, luminescence | inhibition, % at 7.5 µM | actives 1.1% (n = 300,000) | AID 2717; in the data active means inhibition above about 75%; inconclusive means no clear call, values can overlap the other calls; tested in HMLE shEcad cells
The depositor's hits bear a star; u = inconclusive; x = not tested or not shown. A selection: hits, their analogues and other compounds. The true share with any hit is near 5.7%.

SMILES	Calb FLC	Mdm2-MdmX inh	SKKanGAS inh	Beta cell apopt	T cruzi inh	CSC inhib
Cc1csc(NC(=O)c2ccc3nc[nH]c3c2)n1	0	-84	-1	x	3	1
C/C(Cn1nnc([N+](=O)[O-])n1)=N\NC(=O)c1ccc(C)cc1	11	x	-3	7	49	-7
CN(Cc1ccccc1)C(=O)COC(=O)C1CCN(S(=O)(=O)c2ccc(Cl)c(C(F)(F)F)c2)CC1	11	15	0	-1	3	-14
C/C(Cl)=C\Cn1c(O)c(N=NC(N)=S)c2ccccc21	-17	44	-7	11	60*	21
COc1cc(C)ccc1OCc1cc(C(=O)N2CCCCCCC2)no1	-9	-28	5	-4	0	-5
COc1ccccc1C(=O)C1CCCN(Cc2cn[nH]c2C2CCCCC2)C1 (stereo unspecified)	-2	21	4	4	62*	-4
COc1cccc(NC(=O)CN(C)C(=O)c2c(C)nn(-c3ccccc3)c2Cl)c1	x	7	x	1	x	-6
CCOC(=O)c1cnc(-n2nc(C)cc2C)nc1NCc1ccccc1	-13	17	89*	99*	62*	18
NNC(=S)Nc1ccc(C(F)(F)F)cc1Cl	-1	8	61*	4	3	38
CN(C)C(=S)Nc1nc2ccccc2s1	17	x	31	x	57*	x
COc1ccc(S(=O)(=O)Nc2cc(SCC(=O)O)c(O)c3ccccc23)cc1	60	20	3	94*	4	37
Cc1cccc(-n2c(SCC(=O)N3CCN(c4ccccn4)CC3)nnc2N2CCOCC2)c1	x	8	x	-1	x	-10
Cc1cnc(C(=O)N2CCN(S(=O)(=O)c3ccc(F)c(F)c3F)CC2)cn1	x	3	x	2	x	0
Cc1ccc2c(c1)N(C)/C(=C/c1cccc[n+]1CCO)S2	-2	9	1	98*	u	7
O=C(NCc1nc2ccccc2[nH]1)c1ccc([N+](=O)[O-])cc1	-7	-12	-12	1	-5	10
C[C@]12c3[nH]c4ccccc4c3CCN1C(=O)C(CC(=O)NCCC1=CCCCC1)C[C@@H]2C(=O)N1CCCCC1 (stereo partly specified)	x	39	x	-3	x	-13
CCn1cnc2c1c(=O)n(CC(=O)NCC(C)C)c(=O)n2Cc1ccccc1	2	24	-5	-15	-3	-5
CC(=O)Nc1ccc(S(=O)(=O)c2ccc([N+](=O)[O-])cc2)cc1	2	3	5	3	70*	12
COC(=O)c1c(NC(=O)c2ccc(C)c(S(=O)(=O)Nc3ccccc3C)c2)sc2c1CCCC2	49	23	25	-4	-41	75*
CCCc1ccc(C(=O)CN2C(=O)C(=O)N(C3CCCC3)C2=O)cc1	x	-29	x	-5	x	-14
CCCCn1c(N)c(N(CC)C(=O)c2ccccc2F)c(=O)[nH]c1=O	-1	2	-4	-2	-2	-1
COc1ccccc1NC(=O)c1ccc(Cl)c(S(=O)(=O)NCc2ccco2)c1	x	23	x	-1	x	-13
CCCCOc1ccc(/C=C/C(=O)Nc2ccc(C(N)=O)cc2)cc1	u	-2	-8	9	-9	-3
Cc1ccc(/C=C/C(=O)Nc2ccc(Oc3ccccc3)cc2)o1	31	x	16	-1	-19	88*
CSc1cccc(NC(=S)NC(=O)CCc2ccccc2)c1	-10	33	60*	-1	1	36
SMILES	Calb FLC	Mdm2-MdmX inh	SKKanGAS inh	Beta cell apopt	T cruzi inh	CSC inhib
CN=c1scc(-c2cccs2)n1/N=C/c1ccc(O)c(O)c1O	64	-43	5	28	-19	48
Cc1cc(C)nc(SCC(=O)NC2=NN=C(c3ccc(Br)cc3)CS2)n1	-5	17	99*	113*	68*	-3
CCC(=O)c1c(CC)c2n3c1CC[C@H]3CCC2	0	4	1	-3	24	13
Cc1sc2ncn(CC(=O)N3CCC(C(N)=O)CC3)c(=O)c2c1S(=O)(=O)N1CCOCC1	-5	25	-3	-1	-8	-11
O=C(NCCCN1CCOCC1)c1ccc(Sc2ccc(F)cc2)c([N+](=O)[O-])c1	0	17	-6	3	61*	46
O=C(CC(Sc1ccc(Br)cc1)C(=O)O)c1ccc(F)cc1 (stereo unspecified)	3	-1	-5	x	73*	x
Fc1cccc(F)c1/C=N/NC(=S)Nc1cccnc1	u	7	-11	x	-21	-11
COC(=O)[C@H]1C[C@@H](c2ccccc2)[C@H](C)C1(C)C	x	16	x	5	x	x
O=C(O)CCC(=O)N1CCc2cc(S(=O)(=O)NCc3ccc(Cl)cc3)ccc21	-5	-4	-10	-3	10	-2
CCCCNc1c(-c2ccc(SC3CCCCC3)c(OC)c2)nc2ccc(Cl)cn12	3	11	32	-1	70*	3
CN(C)CCN(C(=O)c1ccc(S(=O)(=O)N2CCCC2)cc1)c1nc2ccc(Br)cc2s1	-1	14	5	1	57*	-18
CCc1nnc(NC(=O)c2ccc(S(=O)(=O)N3CCCc4ccccc43)cc2)o1	-9	47	86*	7	60*	-13
O=C(Nc1cccc2ncccc12)c1ccc2c(c1)OCCO2	u	4	-14	1	-7	5
CCCc1ccc2oc(C(=O)NCc3nnc(C)o3)c(C)c2c1	8	-75	-2	1	-1	x
O=C(CCN1C(=O)/C(=C/c2ccccc2Cl)SC1=S)N1CCOCC1	38	45	7	x	15	9
COc1cc(CN2CCCC(CO)(Cc3cccc(Cl)c3)C2)cc2c1OCO2 (stereo unspecified)	-11	29	-6	15	55*	24
Cc1cc(=O)oc2cc(NC(=O)c3ccccc3OC(F)F)ccc12	-8	-33	9	-7	-3	3
Cc1nnc(SCC2=C(C(=O)O)N3C(=O)C(NC(=O)c4cccc(F)c4F)C3SC2)s1 (stereo unspecified)	-12	-22	120*	-5	-10	x
CCOC(=O)c1c(-c2cccs2)csc1NC(=O)c1ccncc1	25	32	3	1	55*	-6
CC(Oc1ccc(Cl)cc1Cl)C(=O)Nc1ccc2oc(-c3ccncc3)nc2c1 (stereo unspecified)	-5	41	51*	4	53	63

Compound activity from PubChem.
